Legend:
Prothrombin [1] = target: T1, Prothrombin (Homo sapiens, UniProt P00734); test: Concentration required to double plasma clotting prothrombin time; format: functional, cell-free
Summary of the method: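 Standard plasma coagulation assays, APTT and PT respectively. The value is the inhibitor concentration that doubles plasma clotting time.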

Trypsin = Trypsin (Homo sapiens, UniProt P07477+P07478+P35030); test: Inhibitory activity against coagulation factor trypsin; format: protein assay
Prothrombin [2] = target: T1, Prothrombin; test: Inhibitory concentration in dilute prothrombin time assay; format: functional
Summary of the method: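 Dilute prothrombin time assay, run as PT with diluted thromboplastin reagent. The value is the inhibitor concentration giving 50% inhibition of dPT.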

Prothrombin [3] = target: T1, Prothrombin; test: Inhibitory activity against coagulation factor II (thrombin)
[4] = target: Tissue-type plasminogen activator (Homo sapiens, UniProt P00750); test: Inhibitory activity against human tissue plasminogen activator
Tissue-type plasminogen activator, sequence (P00750 whole entry): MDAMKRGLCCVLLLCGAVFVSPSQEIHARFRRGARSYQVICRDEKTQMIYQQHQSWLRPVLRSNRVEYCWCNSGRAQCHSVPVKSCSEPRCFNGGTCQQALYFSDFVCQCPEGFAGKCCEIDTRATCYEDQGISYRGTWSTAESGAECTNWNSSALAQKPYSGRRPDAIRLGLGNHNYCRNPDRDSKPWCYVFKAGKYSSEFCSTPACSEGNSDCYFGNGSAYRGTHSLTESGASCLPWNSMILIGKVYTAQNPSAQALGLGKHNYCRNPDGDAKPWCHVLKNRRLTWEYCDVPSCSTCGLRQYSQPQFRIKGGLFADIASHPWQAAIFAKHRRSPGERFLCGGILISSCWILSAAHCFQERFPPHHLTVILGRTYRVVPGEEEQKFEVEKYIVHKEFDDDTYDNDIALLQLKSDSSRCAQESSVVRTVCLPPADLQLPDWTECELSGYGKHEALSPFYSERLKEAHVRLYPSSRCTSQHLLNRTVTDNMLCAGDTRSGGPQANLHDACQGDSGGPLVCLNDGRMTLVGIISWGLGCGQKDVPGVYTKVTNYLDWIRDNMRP

Coagulation factor X = Coagulation factor X (Homo sapiens, UniProt P00742); test: Inhibitory activity against serine protease factor Xa
Coagulation factor X, sequence (P00742 41-179 limits assumed): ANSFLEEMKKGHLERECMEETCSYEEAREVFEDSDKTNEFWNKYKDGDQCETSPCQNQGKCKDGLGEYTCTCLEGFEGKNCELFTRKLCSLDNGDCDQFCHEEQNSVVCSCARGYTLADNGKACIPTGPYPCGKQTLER
Coagulation factor X, sequence (P00742 235-488 limits assumed): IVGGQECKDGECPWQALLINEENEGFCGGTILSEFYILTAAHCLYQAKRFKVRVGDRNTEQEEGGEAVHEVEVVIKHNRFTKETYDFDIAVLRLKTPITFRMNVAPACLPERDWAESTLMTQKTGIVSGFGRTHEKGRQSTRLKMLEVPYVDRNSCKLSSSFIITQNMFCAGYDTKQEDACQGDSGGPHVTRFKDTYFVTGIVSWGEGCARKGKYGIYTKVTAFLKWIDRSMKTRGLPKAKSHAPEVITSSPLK

| SMILES | Concentration (Prothrombin [1]) | Ki (Trypsin) | IC50 (Prothrombin [2]) | Ki (Prothrombin [3]) | Ki [4] | Ki (Coagulation factor X) |
| --- | --- | --- | --- | --- | --- | --- |
| O=C(c1cc2ccccc2n1Cc1cc(-c2ccc(Cl)s2)on1)N1CCC(Nc2ccncc2)CC1 | 5.78 µM | > 100 µM | 0.19 µM | 3.16 µM | 64 µM | – |
| CC(C)N1CC(CNC(=O)c2cc3ccccc3n2Cc2cc(-c3ccc(Cl)s3)on2)C1 | – | – | – | – | – | 0.839 µM |
| CN1CCC(NC(=O)c2cc3ccccc3n2Cc2cc(-c3ccc(Cl)s3)on2)CC1 | 30.7 µM | > 100 µM | 1.55 µM | > 10 µM | > 100 µM | – |
| O=C(NC1CCN(C2CC2)CC1)c1cc2ccccc2n1Cc1cc(-c2ccc(Cl)s2)on1 | 19.6 µM | > 100 µM | 1.79 µM | 8.22 µM | > 100 µM | – |
| CC(C)CN1CC(NC(=O)c2cc3ccccc3n2Cc2cc(-c3ccc(Cl)s3)on2)C1 | – | – | – | – | – | 0.345 µM |
| CCCN1CCC(NC(=O)c2cc3ccccc3n2Cc2cc(-c3ccc(Cl)s3)on2)CC1 | 15.6 µM | – | 1.56 µM | – | – | – |
| O=C(NC1CCN(C2CCCCC2)CC1)c1cc2ccccc2n1Cc1cc(-c2ccc(Cl)s2)on1 | – | – | – | – | – | 0.106 µM |
| O=C(NC1CCN(C2CCOCC2)CC1)c1cc2ccccc2n1Cc1cc(-c2ccc(Cl)s2)on1 | – | – | – | – | – | 0.095 µM |
| O=C(c1cc2ccccc2n1Cc1cc(-c2ccc(Cl)s2)on1)N1CCC(Oc2ccncc2)CC1 | – | – | – | – | – | 2.9 µM |
| O=C(NC1CN(c2ccncc2)C1)c1cc2ccccc2n1Cc1cc(-c2ccc(Cl)s2)on1 | 6.2 µM | > 100 µM | 0.37 µM | > 10 µM | > 100 µM | 0.012 µM |
| CC(C)N1CC(NC(=O)c2cc3ccccc3n2Cc2cc(-c3ccc(Cl)s3)on2)C1 | – | – | – | – | – | 0.225 µM |
| CCN1CCC(NC(=O)c2cc3ccccc3n2Cc2cc(-c3ccc(Cl)s3)on2)CC1 | 9.02 µM | > 100 µM | 0.37 µM | > 10 µM | > 100 µM | – |
| CC(C)N1CCC(NC(=O)c2cc3ccccc3n2Cc2cc(-c3ccc(Cl)s3)on2)CC1 | 5.41 µM | > 100 µM | 0.42 µM | 2.76 µM | > 100 µM | – |
| CC(C)N1CCC(CNC(=O)c2cc3ccccc3n2Cc2cc(-c3ccc(Cl)s3)on2)CC1 | – | – | – | – | – | 0.161 µM |
| O=C(NC1CCN(C2CCCC2)CC1)c1cc2ccccc2n1Cc1cc(-c2ccc(Cl)s2)on1 | – | – | – | – | – | 0.071 µM |
| CC(C)N1CC[C@@H](NC(=O)c2cc3ccccc3n2Cc2cc(-c3ccc(Cl)s3)on2)C1 | 13.7 µM | > 100 µM | 0.62 µM | > 10 µM | > 100 µM | – |
| O=C(NC1CCN(c2ccncc2)CC1)c1cc2ccccc2n1Cc1cc(-c2ccc(Cl)s2)on1 | 6.04 µM | > 100 µM | 0.23 µM | > 10 µM | > 100 µM | – |
| CS(=O)(=O)N1CCC(NC(=O)c2cc3ccccc3n2Cc2cc(-c3ccc(Cl)s3)on2)CC1 | – | – | – | – | – | 0.125 µM |
